Source: ChEMBL document CHEMBL2202977, “Optimization and structure-activity relationships of a series of potent inhibitors of methicillin-resistant Staphylococcus aureus (MRSA) pyruvate kinase as novel antimicrobial agents” (Bioorg Med Chem, 2012)
Values after ≈ are worked out from the molar mass of the structure shown.

Legend:
[1] = molecular target: T1, Pyruvate kinase (Staphylococcus aureus (strain MRSA252)) (UniProt Q6GG09); assay: Inhibition of methicillin-resistant Staphylococcus aureus 252 pyruvate kinase at 10 uM by LDH assay; conditions: Staphylococcus aureus subsp. aureus MRSA252
T1 sequence (whole entry): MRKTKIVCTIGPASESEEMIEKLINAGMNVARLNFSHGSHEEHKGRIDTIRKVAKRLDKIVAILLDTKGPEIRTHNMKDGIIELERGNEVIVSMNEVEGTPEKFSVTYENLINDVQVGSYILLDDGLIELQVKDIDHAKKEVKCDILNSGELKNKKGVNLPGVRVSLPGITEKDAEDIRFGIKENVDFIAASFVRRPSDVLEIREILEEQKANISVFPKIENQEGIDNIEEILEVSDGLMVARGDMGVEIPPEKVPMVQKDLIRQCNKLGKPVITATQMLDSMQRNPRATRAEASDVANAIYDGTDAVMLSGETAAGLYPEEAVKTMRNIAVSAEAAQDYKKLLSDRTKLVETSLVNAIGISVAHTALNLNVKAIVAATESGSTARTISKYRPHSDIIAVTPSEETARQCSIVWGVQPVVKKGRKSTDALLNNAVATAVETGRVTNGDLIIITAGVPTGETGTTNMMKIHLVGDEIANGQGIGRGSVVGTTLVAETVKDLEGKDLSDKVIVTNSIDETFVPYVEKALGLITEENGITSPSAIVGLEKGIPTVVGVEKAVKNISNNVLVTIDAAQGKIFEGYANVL
Method in brief: (§1)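 MRSA pyruvate kinase activity was measured by a previously described procedure. IC50 was calculated from triplicate 15-point titrations, or averaged over n such determinations. Where no IC50 was obtained, the value is % inhibition at the highest concentration tested.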

Staphylococcus aureus [2] = assay: Antimicrobial activity against Staphylococcus aureus RN4220 after 24 hrs broth microdilution method; format: functional
Method in brief: (§2)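 MIC taken as the minimum concentration giving >98% growth inhibition of the named S. aureus strain (RN4220, ATCC 25923 or ATCC 29213). Values are single determinations or averages of n determinations. Vancomycin was run as control.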

Pyruvate kinase = molecular target: T2, Pyruvate kinase (Staphylococcus aureus (strain MRSA252), UniProt Q6GG09); assay: Inhibition of methicillin-resistant Staphylococcus aureus 252 pyruvate kinase by LDH assay; parameters: species or system Staphylococcus aureus subsp. aureus MRSA252; method in brief: as §1
T2 sequence (Q6GG09 whole entry): T1 sequence (whole entry)

Staphylococcus aureus [3] = assay: Antimicrobial activity against Staphylococcus aureus ATCC 29213 after 24 hrs broth microdilution method; format: functional; method in brief: as §2
[4] = molecular target: Pyruvate kinase PKLR (Homo sapiens) (UniProt P30613); assay: Inhibition of human pyruvate kinase L at 10 uM by LDH assay
Method in brief: (§3)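 Selected compounds were tested against mammalian PK isoforms M1, M2, R and L at the highest concentration, 10 µM. Results are given as percent inhibition.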

[5] = molecular target: Pyruvate kinase PKM (Homo sapiens) (UniProt P14618); assay: Inhibition of human pyruvate kinase M2 at 10 uM by LDH assay; method in brief: as §3
[6] = molecular target: Pyruvate kinase PKLR (Homo sapiens) (UniProt P30613); assay: Inhibition of human pyruvate kinase R at 10 uM by LDH assay; method in brief: as §3
[7] = molecular target: Pyruvate kinase PKM (Homo sapiens) (UniProt P14618); assay: Inhibition of human pyruvate kinase M1 at 10 uM by LDH assay; method in brief: as §3

Pyruvate kinase PKM (Homo sapiens), sequence (P14618 2-531 limits assumed): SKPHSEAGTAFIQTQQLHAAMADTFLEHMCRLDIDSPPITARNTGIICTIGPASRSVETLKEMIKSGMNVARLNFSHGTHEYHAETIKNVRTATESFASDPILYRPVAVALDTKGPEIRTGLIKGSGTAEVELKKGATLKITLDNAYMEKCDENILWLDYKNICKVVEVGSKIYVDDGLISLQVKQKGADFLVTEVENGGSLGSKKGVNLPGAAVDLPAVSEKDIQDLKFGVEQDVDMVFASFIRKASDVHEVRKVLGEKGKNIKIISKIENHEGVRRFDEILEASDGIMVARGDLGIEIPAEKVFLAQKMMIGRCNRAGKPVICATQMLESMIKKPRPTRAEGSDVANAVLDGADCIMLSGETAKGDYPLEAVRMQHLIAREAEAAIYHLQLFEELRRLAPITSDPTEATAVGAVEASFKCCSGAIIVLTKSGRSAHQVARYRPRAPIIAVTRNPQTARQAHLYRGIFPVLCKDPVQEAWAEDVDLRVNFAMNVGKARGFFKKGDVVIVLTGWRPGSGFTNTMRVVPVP
Pyruvate kinase PKLR (Homo sapiens), sequence (P30613 whole entry, looked up, canonical isoform): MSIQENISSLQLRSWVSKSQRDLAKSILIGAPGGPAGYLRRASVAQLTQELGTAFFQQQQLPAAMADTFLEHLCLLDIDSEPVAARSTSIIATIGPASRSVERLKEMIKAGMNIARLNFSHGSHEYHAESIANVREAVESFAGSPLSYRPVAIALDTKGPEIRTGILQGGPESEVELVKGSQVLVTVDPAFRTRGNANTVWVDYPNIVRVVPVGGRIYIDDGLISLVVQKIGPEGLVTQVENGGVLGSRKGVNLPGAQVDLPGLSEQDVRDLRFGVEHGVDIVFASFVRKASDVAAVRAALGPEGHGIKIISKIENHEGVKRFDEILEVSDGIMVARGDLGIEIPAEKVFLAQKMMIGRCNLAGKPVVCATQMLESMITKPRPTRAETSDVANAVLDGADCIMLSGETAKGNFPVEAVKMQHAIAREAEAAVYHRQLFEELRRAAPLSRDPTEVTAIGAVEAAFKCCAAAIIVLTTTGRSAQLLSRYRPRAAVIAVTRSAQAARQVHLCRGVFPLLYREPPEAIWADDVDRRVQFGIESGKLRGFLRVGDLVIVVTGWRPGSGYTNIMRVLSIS

Row | SMILES | inhibition [1] [%] | MIC>98 (Staphylococcus aureus [2]) [µg/mL] | IC50 (Pyruvate kinase) [nM] | MIC>98 (Staphylococcus aureus [3]) [µg/mL] | inhibition [4] [%] | inhibition [5] [%] | inhibition [6] [%] | inhibition [7] [%]
1 | COc1ccc(Br)cc1S(=O)(=O)N/N=C(\C)c1cc2ccccc2[nH]1 | 12 |  |  |  |  |  |  | 
2 | C/C(=N\NC(=O)c1ccccc1)c1cc2ccccc2[nH]1 | 28 | >139 |  |  |  |  |  | 
3 | C/C(=N\NC(=O)c1cccc(Br)c1)c1cc2ccccc2[nH]1 |  | >178 | 8150 |  |  |  |  | 
4 | CCC(=NNC(=O)c1cc(Br)ccc1O)c1cc2cc(Br)ccc2n1C (mixture of isomers) |  |  | 168 | 2 |  |  |  | 
5 | CC(=NNC(=O)c1cc(I)ccc1O)c1cc2ccccc2n1C (mixture of isomers) | 94.2 | 5.4 | 483 |  | 4.4 | -2 | 4.7 | -5.3
6 | CC/C(=N\NC(=O)c1cc2ccccc2cc1O)c1cc2c(F)c(F)c(F)cc2n1C |  |  | 52 | 32 (≈ 75.2 µM) |  |  |  | 
7 | C/C(=N\NC(=O)c1ccccc1O)c1cc2ccccc2[nH]1 |  | 59 (≈ 201 µM) | 8620 |  |  |  |  | 
8 | C/C(=N\NC(=O)c1cc(Br)ccc1O)c1cc2cc(Cl)ccc2[nH]1 | 80.1 | >81 | 52 |  | 0.1 | 4.6 | 2.4 | 4.4
9 | CC(=NNC(=O)c1cc(Br)ccc1O)c1cc2ccc(Br)cc2n1C (mixture of isomers) |  | 1 | 17 |  |  |  |  | 
10 | C/C(=N\NC(=O)c1cc(Br)ccc1O)c1cc2cc(Br)ccc2[nH]1 | 72.2 | >226 | 49 |  | 6.8 | 8.3 | 10.7 | 21.6
11 | C/C(=N\NC(=O)c1cc(-c2ccccc2)ccc1O)c1cc2ccccc2[nH]1 | 20 |  |  |  |  |  |  | 
12 | C/C(=N\NC(=O)c1cc(Br)ccc1O)c1cc2cc(C(F)(F)F)ccc2[nH]1 | 46 |  |  |  |  |  |  | 
13 | COc1ccc(Br)cc1S(=O)(=O)N/N=C(\C)c1cc2c(F)c(F)ccc2[nH]1 | 11 |  |  |  |  |  |  | 
14 | C/C(=N\NC(=O)c1cc(Br)ccc1O)c1nc2ccccc2[nH]1 | 96.4 | >187 | 91 |  | 2.1 | 6.7 | -1.4 | 7.6
15 | C/C(=N\NC(=O)c1cc(Br)ccc1O)c1cc2cc(F)ccc2[nH]1 | 97 | >195 | 49 |  | -0.5 | 0.4 | -1.6 | -4.6
16 | C/C(=N\NC(=O)c1cc(Br)ccc1O)c1cc2ccccc2s1 | 96.4 | >195 | 286 |  | 7.3 | -1.1 | 12.5 | 10.2
17 | CC(=NNC(=O)c1cc(Br)ccc1O)c1cc2c(F)c(F)ccc2n1C (mixture of isomers) |  | 2 | 145 |  |  |  |  | 
18 | C/C(=N\NC(=O)c1cc(I)ccc1O)c1cc2ccccc2[nH]1 | 97 | >84 | 151 |  | -1.6 | -1.3 | 0.9 | 0
19 | C/C(=N\NC(=O)c1cc(Br)ccc1O)c1cc2cc(I)ccc2[nH]1 |  | >64 | 43 |  |  |  |  | 
20 | CC(=NNC(=O)c1cc(Br)ccc1O)c1cc2cc(F)ccc2n1C (mixture of isomers) | 96.1 | 3.3 | 165 |  | -2.3 |  | -2.9 | -4.5
21 | C/C(=N\NC(=O)c1cc(Br)cc(Br)c1O)c1cc2ccccc2[nH]1 |  | 64 (≈ 142 µM) | 74 |  |  |  |  | 
22 | COc1ccc(Br)cc1C(=O)N/N=C(\C)c1cc2ccccc2[nH]1 | 83.4 | >193 | 182 |  | 27.2 | 16.1 | 31.9 | 29

Row | SMILES | inhibition [1] [%] | MIC>98 (Staphylococcus aureus [2]) [µg/mL] | IC50 (Pyruvate kinase) [nM] | MIC>98 (Staphylococcus aureus [3]) [µg/mL] | inhibition [4] [%] | inhibition [5] [%] | inhibition [6] [%] | inhibition [7] [%]
23 | CCC(=NNC(=O)c1cc(Br)ccc1O)c1cc2ccccc2n1C (mixture of isomers) | 99.1 | 5 | 461 |  | 2.7 | -1.5 | -1.9 | -4.3
24 | C/C(=N\OC(=O)c1cc(Br)ccc1O)c1cc2ccccc2n1C | 34 | >155 |  |  |  |  |  | 
25 | CC(=NNC(=O)c1cc(Br)ccc1O)c1cc2cc(Cl)ccc2n1C (mixture of isomers) | 92.3 | 1.3 | 228 |  | 5.7 | 3.7 | 6.9 | 14.8
26 | COc1cc(O)c(C(=O)NN=C(C)c2cc3ccccc3n2C)cc1Br (mixture of isomers) |  | >167 | 841 |  |  |  |  | 
27 | C/C(=N\NC(=O)c1ccc(Br)cc1O)c1cc2ccccc2[nH]1 |  |  | 1310 |  |  |  |  | 
28 | C/C(=N\NC(=O)c1ccccn1)c1cc2ccccc2[nH]1 | 15 | >139 |  |  |  |  |  | 
29 | C#CCOc1ccccc1C(=O)N/N=C(\C)c1cc2cc(Br)ccc2[nH]1 | 93.2 | >205 | 64 |  | 23.1 | 2.5 | 24 | 20.2
30 | C/C(=N\NC(=O)c1cc(Br)ccc1O)c1cc2cc(F)c(F)cc2[nH]1 |  | >82 | 20 |  |  |  |  | 
31 | CC(=NNC(=O)c1cc(Br)ccc1O)c1cc2cc(Br)ccc2n1C (mixture of isomers) |  | 1.4 | 146 |  | 9.2 | 11.9 | 14.2 | 19.5
32 | O=C(N/N=C/c1cc2ccccc2[nH]1)c1cc(Br)ccc1O | 89.9 | >179 | 863 |  | 0.2 | -1.4 | -0.5 | -7.2
33 | Cn1c(C=NNC(=O)c2cc(Br)ccc2O)cc2ccccc21 (mixture of isomers) |  | >186 | 3090 |  |  |  |  | 
34 | CC(=NNC(=O)c1cc(Br)ccc1O)c1cc2cc(F)c(F)cc2n1C (mixture of isomers) | 95.4 | 1.6 | 61 |  | -2.4 | -8.1 | 9 | 
35 | C/C(=N\NC(=O)c1cc(C(C)C)cc(C(C)C)c1O)c1cc2ccccc2[nH]1 | 40 |  |  |  |  |  |  | 
36 | CC(=NNC(=O)c1cc(Br)ccc1O)c1nc2ccccc2s1 |  | >78 | 224 |  |  |  |  | 
37 | CC(=NNC(=O)c1cc(Br)ccc1O)c1nc2ccccc2n1C (mixture of isomers) |  | >194 | 227 |  | -1.3 | 0.5 | 7.1 | -3
38 | CC/C(=N\NC(=O)c1cc(Br)ccc1O)c1cc2ccccc2[nH]1 | 99.2 | 9.7 (≈ 25.1 µM) | 126 |  | 3.6 | -2.4 | 4.8 | 6.6
39 | COc1ccc(Br)cc1C(=O)O/N=C(\C)c1cc2ccccc2n1C | 33 | >161 |  |  |  |  |  | 
40 | COc1ccc2[nH]c(/C(C)=N/NC(=O)c3cc(Br)ccc3O)cc2c1 | 89.3 | >80 | 178 |  | 3.9 | 2.2 | 5.2 | 7.2
41 | COc1cc(O)c(C(=O)N/N=C(\C)c2cc3ccccc3[nH]2)cc1Br |  | >161 | 324 |  |  |  |  | 
42 | C/C(=N\NC(=O)c1cc(Br)ccc1O)c1cc2ccccc2[nH]1 | 98.1 | >186 | 85 |  | -6.9 | 4.3 | -8.7 | 4.6
43 | C/C(=N\NC(=O)c1cc(Br)ccc1O)c1cc2c(F)c(F)ccc2[nH]1 |  | 41 (≈ 100 µM) | 24 |  |  |  |  | 
44 | COc1ccc2c(c1)cc(C(C)=NNC(=O)c1cc(Br)ccc1O)n2C (mixture of isomers) | 71.3 | 10.4 | 794 |  | 2.8 |  | 5.5 | -2.8
